Legend:
[1] = biological target: Sodium-dependent dopamine transporter (Homo sapiens, UniProt Q01959); experiment: Displacement of [125I]RTI-55 from human DAT receptor expressed in canine kidney cells; assay type: cell-based
Outline: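 Competition binding against [¹²⁵I]RTI-55 in canine kidney cells stably transfected with human DAT. Ki in nM, geometric mean ± SD of at least three separate experiments, each run in triplicate.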

Homo sapiens = species on record: Homo sapiens; experiment: Selectivity for human NET over human SERT
Outline: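 Competition binding in stably transfected cells expressing human transporters: NET vs [3H]nisoxetine and SERT vs [3H]citalopram in HEK-293 cells; DAT vs [125I]RTI-55 in canine kidney cells. Ki as geometric mean of at least three experiments in triplicate; selectivity as ratio of SERT or DAT Ki to NET Ki.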

Sodium-dependent dopamine transporter, sequence (Q01959 whole entry): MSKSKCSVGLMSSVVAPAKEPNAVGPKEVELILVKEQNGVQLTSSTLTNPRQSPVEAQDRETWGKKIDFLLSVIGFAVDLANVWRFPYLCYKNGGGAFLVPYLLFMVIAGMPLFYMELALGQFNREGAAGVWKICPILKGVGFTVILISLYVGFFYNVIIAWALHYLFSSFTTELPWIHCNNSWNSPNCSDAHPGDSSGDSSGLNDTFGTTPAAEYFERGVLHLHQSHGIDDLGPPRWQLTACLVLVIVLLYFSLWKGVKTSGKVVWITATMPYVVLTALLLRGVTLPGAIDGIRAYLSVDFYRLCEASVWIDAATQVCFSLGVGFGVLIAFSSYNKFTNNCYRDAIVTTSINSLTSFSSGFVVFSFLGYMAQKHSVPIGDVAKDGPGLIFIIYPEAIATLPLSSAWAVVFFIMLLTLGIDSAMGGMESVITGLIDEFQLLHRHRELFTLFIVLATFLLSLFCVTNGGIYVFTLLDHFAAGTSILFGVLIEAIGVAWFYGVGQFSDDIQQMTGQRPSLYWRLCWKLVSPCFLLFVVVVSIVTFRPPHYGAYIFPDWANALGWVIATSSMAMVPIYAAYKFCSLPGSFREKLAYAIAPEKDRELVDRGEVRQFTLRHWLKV

COc1ccccc1O[C@@H](c1ccccc1)[C@@H]1CNCCO1
Ki [1]: > 2 µM | Ratio Ki (Homo sapiens): 195

Source: ChEMBL document CHEMBL1139340, “Synthesis, radiosynthesis, and biological evaluation of carbon-11 and fluorine-18 labeled reboxetine analogues: potential positron emission tomography radioligands for in vivo imaging of the norepinephrine transporter” (J Med Chem, 2009)
